# Assay outcomes from PubChem.
# TRPC4 act – TRPC4 (mouse) channel activation; Q9QUQ5; HEK293 TRPC4beta/mu-opioid, Fluo4 calcium fluorescence; active compounds read high; AID 2237; 310,000 tested, 0.49% active; B-score at 10 µM;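 active = B-score above 5 SD of library B-scores, and initial fluorescence ratio not above library mean plus 5 SD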;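 also: positive B-score marks a calcium rise read as TRPC4 activation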
#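 Incubation: 45 min room-temperature Fluo4 loading, 110 s read / System: HEK293 cells stably co-expressing mouse TRPC4beta and mu-opioid receptor / Signal: Fluo4 fluorescence, kinetic / Control set: buffer (low) and maximal DAMGO (high) / Measure: integrated baseline-normalised fluorescence ratio, converted to per-well B score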
# TRPC4 potent – allosterically enhances the mouse TRPC4 cation channel | Q9QUQ5 | HEK293 TRPC4beta/mu-opioid, DAMGO EC20, Fluo-4 Ca2+ flux; active compounds read high | B-score at 10 µM | 310,000 tested, 0.42% active | AID 2227;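 active = B-score of calcium response area above 5 SD of library B-scores, with initial fluorescence ratio within 5 SD of library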;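 also: B-score of integrated fluorescence ratio over time as area under calcium response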
# TRPC6 act – mouse TRPC6 channel activation. Q61143. HEK293-TRPC6 membrane potential dye fluorescence; active compounds read high. B-score at 10 µM. 310,000 tested, 0.13% active;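 active = B-score of the integrated fluorescence ratio above library mean plus 3 SD, and starting fluorescence ratio within library mean plus 5 SD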;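 also: higher score means more depolarization so channel activation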
# Target sequence (Q61143 whole entry, looked up): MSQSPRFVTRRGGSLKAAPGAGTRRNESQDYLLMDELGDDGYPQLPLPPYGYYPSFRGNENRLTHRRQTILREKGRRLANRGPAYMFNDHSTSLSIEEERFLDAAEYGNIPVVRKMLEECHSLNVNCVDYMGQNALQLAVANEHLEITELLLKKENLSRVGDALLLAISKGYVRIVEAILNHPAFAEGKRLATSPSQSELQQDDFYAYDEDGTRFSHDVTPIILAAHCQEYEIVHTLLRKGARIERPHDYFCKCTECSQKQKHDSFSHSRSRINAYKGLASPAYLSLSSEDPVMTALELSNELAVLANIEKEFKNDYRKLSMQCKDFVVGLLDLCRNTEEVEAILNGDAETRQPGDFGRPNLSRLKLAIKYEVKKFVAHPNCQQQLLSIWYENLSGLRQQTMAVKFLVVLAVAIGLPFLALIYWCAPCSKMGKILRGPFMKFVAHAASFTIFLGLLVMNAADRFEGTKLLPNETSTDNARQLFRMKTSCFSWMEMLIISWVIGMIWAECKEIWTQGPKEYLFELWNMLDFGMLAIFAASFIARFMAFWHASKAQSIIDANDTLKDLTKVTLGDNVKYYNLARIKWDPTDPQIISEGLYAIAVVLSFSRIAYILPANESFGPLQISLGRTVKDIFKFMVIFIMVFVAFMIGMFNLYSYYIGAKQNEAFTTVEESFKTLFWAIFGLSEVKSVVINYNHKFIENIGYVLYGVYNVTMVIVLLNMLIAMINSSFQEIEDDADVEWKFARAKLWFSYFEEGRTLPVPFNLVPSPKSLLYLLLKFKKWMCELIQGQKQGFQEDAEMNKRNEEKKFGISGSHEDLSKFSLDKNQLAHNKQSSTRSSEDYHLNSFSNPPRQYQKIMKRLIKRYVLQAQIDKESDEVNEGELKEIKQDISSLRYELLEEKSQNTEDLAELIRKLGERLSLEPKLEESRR
# TRPC6 inh – blocks the mouse TRPC6 cation channel. AID 2553. Q61143. B-score at 10 µM. 310,000 tested, 1.1% active. HEK293-TRPC6, membrane potential dye, ACh-evoked depolarization; active compounds read low;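 active = B-score under library mean minus 3 SD, initial fluorescence not abnormally high, positive integrated signal ratio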;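 also: B-score derived from integrated fluorescence ratio over the kinetic read; more negative B-score means stronger inhibition of depolarization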
# TRPC4 inh – inhibitors of mouse TRPC4 channel; Q9QUQ5; HEK293 TRPC4beta/mu-opioid, DAMGO-evoked Fluo4 calcium flux; active compounds read low; B-score at 10 µM; 300,000 tested, 0.39% active; AID 2247;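 active = B-score over 3 SD under the library average, no early fluorescence shift, positive overall ratio signal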
#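 material = TRPC4beta/mu-opioid receptor HEK293 cell line | probe or stimulus = sequential submaximal and maximal DAMGO stimulation | compound dosing = one concentration per compound | measured by = Fluo4 Ca2+ flux fluorescence | evaluation = integrated fluorescence ratio relative to baseline, converted to per-well B score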
# * = called active by the depositor; i = inactive. Rows were chosen to be rich in hits. Some 2.3% of all compounds tested hit in one or more screens of this group.
SMILES,TRPC4 act,TRPC4 potent,TRPC6 act,TRPC6 inh,TRPC4 inh
CCCCn1c2ccccc2c2nnc(SCCN3CCCCC3)nc21,i,i,i,i,-7*
CC(=O)N1CCCc2cc(S(=O)(=O)N3CCN(C4CCCCC4)CC3)ccc21,57*,i,i,i,i
O=C(c1ccc2c3c(cccc13)CC2)C1CCCN(Cc2cccnc2)C1 (stereo not drawn),81*,i,i,i,i
Cc1ccc2nc(Cl)c3cc(C(=O)N(CCN(C)C)Cc4ccco4)sc3c2c1,54*,i,i,i,i
CC1CN(c2oc(-c3ccccc3Cl)nc2C#N)CC(C)O1 (stereo not drawn),i,i,i,i,i
CC1CN(CCOCCOc2ccccc2-c2ccccc2)CC(C)O1 (stereo not drawn),63*,i,i,i,i
O=S(=O)(Nc1ccc(F)cc1)c1ccc(NS(=O)(=O)c2cccs2)cc1,i,11*,i,i,i
COc1ccc(OCc2cc(C(=O)N(C)Cc3cc(C4CC4)n[nH]3)no2)c(Cl)c1,i,i,i,i,i
Clc1ccc(OCCN2CCOCC2)cc1Cl,i,i,i,i,i
O=C(Cc1ccc(Cl)cc1)c1c[nH]c(C(=O)NCCCN2CCOCC2)c1,i,i,i,i,i
COc1ccc2cc(C(C)C(=O)N3CCC(C(N)=O)CC3)ccc2c1 (stereo not drawn),i,i,i,i,i
O=S(=O)(c1cccs1)N1CCN(c2ccnc3cc(Cl)ccc23)CC1,i,11*,i,i,i
COc1cc(OC)c(OC)cc1CN(C)CCc1ccccn1,64*,i,i,i,i
COc1ccc(N2CCN(C(=O)CCCn3nnnc3CN3CCOCC3)C(C)C2)cc1 (stereo not drawn),i,i,i,i,i
O=C(Cc1cccs1)NNC(=S)NC(=O)c1ccc(F)c(F)c1,60*,i,i,i,i
Cc1cc(C)c(NC(=O)Cn2c([N+](=O)[O-])cnc2C)c(C)c1,i,i,i,i,i
Clc1ccc(CONc2ncnc3nonc23)c(Cl)c1,i,30*,i,i,i
CC(=O)c1c(C)nn(CC(=O)NC2CCCN(Cc3ccc(CC(C)C)cc3)C2)c1C (stereo not drawn),111*,i,i,i,i
CCOC(=O)Nc1ccc2c(c1)N(C(=O)OC)c1ccccc1CC2,i,i,i,i,i
CCOC(=O)c1oc2ccccc2c1CN1CCCCC1,i,i,i,i,-6*
CC(NC(=O)c1ccccc1NC(=O)CN1CCc2ccccc2C1)c1ccccc1 (stereo not drawn),i,15*,i,i,i
COc1c(C)cc(Br)cc1C(=O)Nc1ccc(Cc2ccncc2)cc1,i,i,i,i,i
CC1CCc2nc(NC(=O)CN3CCN(Cc4ccc5c(c4)OCO5)CC3)sc2C1 (stereo not drawn),i,i,i,i,-6*
COC(=O)c1cc(OC)c(OC)cc1NC(=S)NC(=O)c1ccco1,i,i,i,i,i
CC(=O)NNC(=S)NC(=O)C(c1ccccc1)c1ccccc1,i,i,i,i,i
SMILES,TRPC4 act,TRPC4 potent,TRPC6 act,TRPC6 inh,TRPC4 inh
Cc1cc(Nc2cc(Cl)nc(Sc3ccc(NC(=O)C4CC4)cc3)n2)n[nH]1,i,i,i,i,i
Cc1nc2ccccc2n1Cc1ccc(Br)cc1,i,i,i,i,-6*
CC(=O)C1=C(c2ccc(Br)cc2)C(=O)c2ccccc2C1=O,i,35*,i,i,i
O=C1CSC(c2cccnc2)N1c1ccc(Cl)cc1 (stereo not drawn),i,i,i,i,i
O=C(O)c1cn(-c2ccccc2)nc1-c1cccnc1,i,i,i,i,i
CCN(CC)CCCNCC(=O)Nc1ccc(OC)c(Cl)c1,65*,i,i,i,i
CCOc1ccc(N(CC(=O)NCc2ccccc2C)S(C)(=O)=O)cc1,i,i,i,i,i
CC(=O)Nc1ccc(N2CCOCC2)c(Cl)c1,i,i,i,i,i
O=[N+]([O-])c1cccc(CSc2nnc(Cc3ccccc3)n2-c2ccc(F)cc2)c1,i,i,i,i,i
CCCCCCCNC(=O)C1(CC2CC(c3ccc(Cl)cc3)=NO2)CCN(C(=O)CCCCCBr)CC1 (stereo not drawn),i,i,i,i,i
C=CCc1cccc(CNc2nc3ccccc3n2C(C)C)c1O,i,i,i,i,i
Cc1cccc(-n2c(=O)c3ccccc3n3c(=S)[nH]nc23)c1C,i,i,i,i,i
CCCCCOc1ccc2oc(=O)c3c(c2c1)CCCN3C(=O)CN1CCCC(C(=O)OCC)C1 (stereo not drawn),i,33*,i,i,i
Cn1c(=O)c2c(nc(N3CCOCC3)n2CCc2ccccc2)n(C)c1=O,i,i,i,i,i
CCC(C)(C)NC(=O)C(c1ccccc1F)N(Cc1ccco1)C(=O)Cn1nnc2ccccc21 (stereo not drawn),i,i,44*,i,i
CC(=C1C(=O)c2ccccc2C1=O)N1CCN(C/C=C/c2ccccc2)CC1,49*,i,i,i,i
CN(C)CCCN(C(=O)c1ccc(S(=O)(=O)N(C)C)cc1)c1nc2ccc(F)cc2s1,49*,i,i,i,-5*
O=C(NCc1ccccc1)C1CCCN(S(=O)(=O)c2cccc3nonc23)C1 (stereo not drawn),i,i,i,i,i
Cc1ccc(SCCNCc2ccco2)cc1,i,10*,i,i,i
Cc1ccc(OCC(=O)N(C)CC(=O)Nc2cccc(F)c2)cc1,i,i,i,i,i
COc1cccc(CC2(CO)CCCN(Cc3ccccc3-c3ccco3)C2)c1 (stereo not drawn),43*,i,i,i,-7*
O=S(=O)(Nc1ccc(S(=O)(=O)Nc2cccc3ccccc23)cc1)c1ccccc1,i,15*,i,i,i
COc1ccc(S(=O)(=O)N2CCC(C(=O)NCc3ccncc3)CC2)cc1OC,i,i,i,i,i
COc1cc(Cl)ccc1OCc1cc(C(=O)N2C[C@]3(C)C[C@H]2CC(C)(C)C3)no1,i,i,i,i,i
Cn1c2c(c(=O)n(C)c1=O)C(C(F)(F)F)(C(F)(F)F)N=C(CCC1CCCCC1)N2,i,11*,i,i,i
CN(C)CCCN(C(=O)c1ccc(S(=O)(=O)N2CCCCCC2)cc1)c1nc2c(F)cccc2s1,54*,i,i,i,-6*
O=C(NCC1CCCN(C(=O)c2cc(Cl)ccc2F)C1)c1ccc(F)cc1 (stereo not drawn),i,i,i,i,i
CCCn1c(=N)c(C(=O)NCc2ccc3c(c2)OCO3)cc2c(=O)n3cccc(C)c3nc21,i,i,i,i,i
